Assay results gathered from unrelated publications.
Lines come from different studies, so protocols differ.
Technique: competition with immobilised ligand
RPS6KA4 N-terminal kinase domain: Ribosomal protein S6 kinase alpha-4, N-terminal kinase domain (RPS6KA4, Homo sapiens, UniProt O75676)
RPS6KA4 C-terminal kinase domain: Ribosomal protein S6 kinase alpha-4, C-terminal kinase domain (RPS6KA4, Homo sapiens, UniProt O75676)

SMILES | target | read-out | concentration | remaining binding [%]
CSc1cccnc1N1CCN(Cc2nc3ccccc3[nH]2)CC1 | RPS6KA4 N-terminal kinase domain | cell-free assay | 1 µM | 94
CN(C)c1nccc(-c2cnc3ncccn23)n1 | RPS6KA4 C-terminal kinase domain | binding | 1 µM | 62
O=C(NCC1CCOCC1)c1n[nH]cc1NC(=O)c1c(F)cccc1F | RPS6KA4 N-terminal kinase domain | binding | 1 µM | 95
COc1cnc(Nc2cccc(S(N)(=O)=O)c2)nc1N1CCN(c2ccccc2)CC1 | RPS6KA4 N-terminal kinase domain | binding | 1 µM | 94
O=C(c1ccc(Nc2ncc(Cl)c(-c3ccc(Cl)s3)n2)cc1)N1CCC(N2CCCC2)CC1 | RPS6KA4 C-terminal kinase domain | binding | 1 µM | 18
Cc1c(C(=O)O)cc(-c2ccc(C3CCNCC3)cc2)c2ccc(-c3ccc(C(F)(F)F)cc3)cc12 | RPS6KA4 N-terminal kinase domain | binding | 1 µM | 88
CN(C)c1ncc(F)c(-c2cnn3ncccc23)n1 | RPS6KA4 N-terminal kinase domain | binding | 1 µM | 89
C[C@@H](c1ccc(-n2cnc3c(N)ncnc32)cc1)N1CCc2nn(C)c(Cc3ccccc3)c2C1=O | RPS6KA4 C-terminal kinase domain | binding | 0.1 µM | 84
O=C(NCc1ncc(C(F)(F)F)cc1Cl)c1ccc2c(c1)C1(CCS(=O)(=O)CC1)[C@@H](C1CC1)N2S(=O)(=O)c1ccc(F)cc1 | RPS6KA4 C-terminal kinase domain | cell-free assay | 1 µM | 84
CN(CCCC(F)(F)F)c1nccc(-c2cnn3ncccc23)n1 | RPS6KA4 N-terminal kinase domain | binding | 1 µM | 100
Nc1ncc2c(n1)-c1c([nH]c3ccc(C#CC4CC4)cc13)CCCC2 | RPS6KA4 N-terminal kinase domain | binding | 1 µM | 88
O=C(Nc1c[nH]nc1C(=O)NC1CCNCC1)c1cc(F)cc(F)c1 | RPS6KA4 N-terminal kinase domain | binding | 1 µM | 100
COc1cnc(Nc2cccc(S(N)(=O)=O)c2)nc1N1CCN(c2ccccc2)C(=O)C1 | RPS6KA4 C-terminal kinase domain | binding | 1 µM | 100
Cc1cnc(Nc2ccc(C(=O)N3CCC(N4CCCC4)CC3)cc2)nc1-c1cc2ccccc2s1 | RPS6KA4 C-terminal kinase domain | binding | 1 µM | 3.8
COc1ncc2cc3ccccc3nc2c1C#N | RPS6KA4 N-terminal kinase domain | cell-free assay | 5 µM | 94
C[C@@H]1CCN(c2nccc(-c3cnn4ncccc34)n2)C1 | RPS6KA4 C-terminal kinase domain | binding | 1 µM | 58
C=CC(=O)N1CCC(C(=O)NCC(=O)N2CCN(c3nc(-c4cnc(N)nc4C(F)F)nc(N4CCOCC4)n3)CC2)CC1 | RPS6KA4 C-terminal kinase domain | binding | 1 µM | 100

SMILES | target | read-out | concentration | remaining binding [%]
O=C(c1ccc(Nc2nccc(-c3cc4ccccc4s3)n2)cc1)N1CCC(N2CCCC2)CC1 | RPS6KA4 C-terminal kinase domain | binding | 1 µM | 14
Cc1cnn2ncc(-c3ccnc(N(C)C)n3)c2c1 | RPS6KA4 C-terminal kinase domain | binding | 1 µM | 62
O=C(NCCCN1CCOCC1)c1ccc(Nc2nccc(-c3cc4ccccc4s3)n2)cc1 | RPS6KA4 N-terminal kinase domain | binding | 1 µM | 100
O=C(O)[C@H]1[C@H](Cn2nnc3ccccc3c2=O)CC[C@@H]1C(=O)c1ccc(OCCC2CCOCC2)cc1 | RPS6KA4 N-terminal kinase domain | cell-free assay | 1 µM | 100
O=C(c1ccc(Nc2ncc(Cl)c(-c3cc4ccccc4s3)n2)cc1)N1CCC(N2CCCC2)CC1 | RPS6KA4 C-terminal kinase domain | binding | 1 µM | 13
FC(F)(F)Oc1cccc(-c2cnc3ccc(-c4ccncc4)nn23)c1 | RPS6KA4 N-terminal kinase domain | binding | 5 µM | 97
F[C@@H]1CCN(c2nccc(-c3cnn4ncccc34)n2)C1 | RPS6KA4 N-terminal kinase domain | binding | 1 µM | 90
CS(=O)(=O)NCC[C@H](NC(=O)c1cncc2c1cnn2-c1ccc(F)cc1)c1ccnc(S(C)(=O)=O)c1 | RPS6KA4 N-terminal kinase domain | cell-free assay | 1 µM | 85
c1cnn2ncc(-c3ccnc(N4CCC45COC5)n3)c2c1 | RPS6KA4 N-terminal kinase domain | binding | 1 µM | 91
O=C(NCCCC1CCCCC1)c1ccc(CNC(=O)c2cnn(-c3ccccc3)c2C(F)(F)F)cc1 | RPS6KA4 C-terminal kinase domain | cell-free assay | 0.1 µM | 90
CNC(=O)[C@@H]1CC[C@@H](n2c(-c3ccc4cnccc4c3)nc3ccc(C(=O)NCc4cccc(C(N)=O)c4)cc32)C1 | RPS6KA4 C-terminal kinase domain | binding | 1 µM | 99
O=C(NCCCN1CCOCC1)c1ccc(Nc2ncc(Cl)c(-c3ccc(Cl)s3)n2)cc1 | RPS6KA4 C-terminal kinase domain | binding | 1 µM | 26
COc1ccc2c(c1)O[C@@H](c1ccc(OC)c(OC)c1)C[C@H]2NC(=O)C1(c2ccc3c(c2)OC(F)(F)O3)CC1 | RPS6KA4 C-terminal kinase domain | cell-free assay | 1 µM | 81
c1cncc(-c2cccc(Nc3nccc(NC4CCCCC4)n3)c2)c1 | RPS6KA4 N-terminal kinase domain | binding | 10 µM | 78
CCN1CCN(Cc2ccc(C(=O)Nc3ccc(C)c(Oc4ccc5c(c4)CC(=O)N5)c3)cc2C(F)(F)F)CC1 | RPS6KA4 N-terminal kinase domain | binding | 1 µM | 100
C[C@@]1(Cc2ccc(C#N)cc2)C(=O)N(c2cc(Cl)cc(Cl)c2)c2ncc(C(=O)NC3(c4nc(C5CCC5)no4)CC3)n21 | RPS6KA4 C-terminal kinase domain | cell-free assay | 1 µM | 100
